Test results as given in ChEMBL document CHEMBL1933058, “5-(2-amino-pyrimidin-4-yl)-1H-pyrrole and 2-(2-amino-pyrimidin-4-yl)-1,5,6,7-tetrahydro-pyrrolo[3,2-c]pyridin-4-one derivatives as new classes of selective and orally available Polo-like kinase 1 inhibitors” (Bioorg Med Chem Lett, 2012).
pIC50: −log10 of the molar value. Active and inactive are the calls of the source. The calls are words filed in the database; no cut-off is given here.

What was measured:
[1] = target: Insulin-like growth factor 1 receptor (Homo sapiens, UniProt P08069); assay: Inhibition of IGFR1
[2] = AUC (0 to infinity) in Nu/Nu Balb Harlan mouse at 10 mg/kg, po; format: ADME, organism-based; set-up: time infinity, dose 10 mg/kg, route oral; details: plasma
[3] = Tmax in Nu/Nu Balb Harlan mouse at 10 mg/kg, po; format: ADME, organism-based; set-up: dose 10 mg/kg, route oral; details: in vivo
[4] = Inhibition of PDGFR
[5] = target: Cyclin-dependent kinase 2/cyclin E1 (Homo sapiens, UniProt P24941); assay: Inhibition of CDK2/cyclin E; format: protein-complex assay
[6] = Inhibition of NIM
[7] = target: RAC-alpha serine/threonine-protein kinase (Homo sapiens, UniProt P31749); assay: Inhibition of AKT1
[8] = target: Tyrosine-protein kinase JAK2 (Homo sapiens, UniProt O60674); assay: Inhibition of JAK2
[9] = target: MAP kinase-activated protein kinase 2 (Homo sapiens, UniProt P49137); assay: Inhibition of MAP-KAPK2
[10] = test system: A2780; assay: Cell cycle arrest in human A2780 cells assessed as reduction of phospho Ser46 TCTP level at 0.05 to 5 uM after 1 hr by Western blotting analysis; format: functional, cell-based
Outline: (§1)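 A2780 cells got 1 h exposure at 0.05, 0.5 and 5 µM, with nocodazole-treated cells as comparator. Western blot was used to probe the PLK1 substrate marker pSer46 TCTP and the mitotic marker pSer10 histone H3.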

[11] = target: Aurora kinase B (Homo sapiens, UniProt Q96GD4); assay: Inhibition of Aurora-B
[12] = AUC (0 to infinity) in Nu/Nu Balb Harlan mouse at 10 mg/kg, iv; format: ADME, organism-based; set-up: time infinity, dose 10 mg/kg, route intravenous; details: plasma
Outline: (§2)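 Male Balb Nu/Nu mice (Harlan) received a single 10 mg/kg intravenous dose, n = 3 animals per study. Vehicle was either trifluoroacetate salt in dextrose or free base in 50% PEG 400/glucosate, depending on compound. Parameters were reported as mean ± standard deviation.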

[13] = target: Receptor-type tyrosine-protein kinase FLT3 (Homo sapiens, UniProt P36888); assay: Inhibition of FLT3
[14] = test system: MOLT-4; assay: Antiproliferative activity against human MOLT4 cells; format: functional, cell-based
[15] = Volume of distribution at steady state in Nu/Nu Balb Harlan mouse at 10 mg/kg, iv; format: ADME, organism-based; set-up: dose 10 mg/kg, route intravenous; details: in vivo, read-out: Vdss
[16] = target: Vascular endothelial growth factor receptor 2 (Homo sapiens, UniProt P35968); assay: Inhibition of VEGFR2
Vascular endothelial growth factor receptor 2, sequence (P35968 whole entry): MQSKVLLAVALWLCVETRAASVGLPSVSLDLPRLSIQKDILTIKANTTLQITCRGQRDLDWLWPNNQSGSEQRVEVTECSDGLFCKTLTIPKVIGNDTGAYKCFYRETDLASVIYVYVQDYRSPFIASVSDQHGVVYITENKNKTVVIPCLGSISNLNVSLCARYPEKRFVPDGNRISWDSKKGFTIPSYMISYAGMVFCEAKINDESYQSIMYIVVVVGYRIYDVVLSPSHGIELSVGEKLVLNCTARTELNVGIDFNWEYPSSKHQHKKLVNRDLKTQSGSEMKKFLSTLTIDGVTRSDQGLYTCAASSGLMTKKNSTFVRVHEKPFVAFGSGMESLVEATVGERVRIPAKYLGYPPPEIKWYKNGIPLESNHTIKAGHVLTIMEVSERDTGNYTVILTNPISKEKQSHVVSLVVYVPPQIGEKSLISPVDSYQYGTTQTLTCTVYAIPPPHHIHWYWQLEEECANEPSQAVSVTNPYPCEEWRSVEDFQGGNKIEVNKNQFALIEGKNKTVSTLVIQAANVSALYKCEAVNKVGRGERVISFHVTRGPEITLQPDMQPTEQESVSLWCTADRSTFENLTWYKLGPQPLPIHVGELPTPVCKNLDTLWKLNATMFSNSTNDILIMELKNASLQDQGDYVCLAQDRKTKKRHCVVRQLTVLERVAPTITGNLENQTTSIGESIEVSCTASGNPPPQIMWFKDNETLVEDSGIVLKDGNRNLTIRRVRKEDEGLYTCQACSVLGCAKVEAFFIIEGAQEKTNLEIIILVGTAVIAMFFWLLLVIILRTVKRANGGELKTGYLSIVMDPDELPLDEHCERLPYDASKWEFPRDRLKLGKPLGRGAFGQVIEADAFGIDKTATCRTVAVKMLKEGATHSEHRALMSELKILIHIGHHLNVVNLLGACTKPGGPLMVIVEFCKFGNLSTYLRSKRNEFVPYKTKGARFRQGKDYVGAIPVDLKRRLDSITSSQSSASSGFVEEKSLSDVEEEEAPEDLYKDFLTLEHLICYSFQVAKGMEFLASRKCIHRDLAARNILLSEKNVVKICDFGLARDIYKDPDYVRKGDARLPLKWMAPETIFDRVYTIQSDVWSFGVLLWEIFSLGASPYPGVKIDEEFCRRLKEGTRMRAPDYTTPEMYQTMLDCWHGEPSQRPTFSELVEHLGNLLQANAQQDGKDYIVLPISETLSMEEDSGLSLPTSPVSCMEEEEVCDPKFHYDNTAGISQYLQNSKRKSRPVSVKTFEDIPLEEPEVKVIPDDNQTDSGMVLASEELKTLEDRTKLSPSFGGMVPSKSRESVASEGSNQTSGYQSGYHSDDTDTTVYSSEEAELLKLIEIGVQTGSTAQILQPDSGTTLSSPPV

[17] = test system: HCT-116; assay: Antiproliferative activity against human HCT116 cells; format: functional, cell-based
[18] = test system: A-375; assay: Antiproliferative activity against human A375 cells; format: functional, cell-based
[19] = Intrinsic clearance in human liver microsomes at 1 uM; format: ADME, Microsome; details: read-out: CLH
[20] = target: Glycogen synthase kinase-3 beta (Homo sapiens, UniProt P49841); assay: Inhibition of GSK3-beta
Glycogen synthase kinase-3 beta, sequence (P49841 whole entry): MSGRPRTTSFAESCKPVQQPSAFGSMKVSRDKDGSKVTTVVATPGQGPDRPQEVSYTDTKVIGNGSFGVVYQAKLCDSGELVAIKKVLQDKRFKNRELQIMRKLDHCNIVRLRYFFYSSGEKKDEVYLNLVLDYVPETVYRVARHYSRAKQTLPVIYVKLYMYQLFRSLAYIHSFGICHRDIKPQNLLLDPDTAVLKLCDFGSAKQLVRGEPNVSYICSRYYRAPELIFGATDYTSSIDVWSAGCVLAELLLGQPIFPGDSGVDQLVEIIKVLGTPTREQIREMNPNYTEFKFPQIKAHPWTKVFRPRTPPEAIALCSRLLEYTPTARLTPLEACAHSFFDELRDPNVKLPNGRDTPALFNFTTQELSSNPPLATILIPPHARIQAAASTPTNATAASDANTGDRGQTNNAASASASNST

[21] = target: Mitogen-activated protein kinase 1 (Homo sapiens, UniProt P28482); assay: Inhibition of ERK2
Mitogen-activated protein kinase 1, sequence (P28482 whole entry): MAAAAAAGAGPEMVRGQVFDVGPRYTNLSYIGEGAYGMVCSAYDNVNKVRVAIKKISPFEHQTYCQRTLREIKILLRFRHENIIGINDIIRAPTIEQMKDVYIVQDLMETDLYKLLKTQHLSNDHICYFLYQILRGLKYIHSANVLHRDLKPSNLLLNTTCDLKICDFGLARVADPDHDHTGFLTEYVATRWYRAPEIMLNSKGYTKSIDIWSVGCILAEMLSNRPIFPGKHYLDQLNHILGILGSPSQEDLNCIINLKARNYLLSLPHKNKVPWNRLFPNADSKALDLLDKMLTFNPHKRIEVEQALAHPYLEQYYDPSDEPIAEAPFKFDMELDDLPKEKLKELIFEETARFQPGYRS

[22] = test system: A2780; assay: Antiproliferative activity against human A2780 cells; format: functional, cell-based
[23] = target: cAMP-dependent protein kinase catalytic subunit alpha (Homo sapiens, UniProt P17612); assay: Inhibition of PKAalpha
[24] = Clearance in Nu/Nu Balb Harlan mouse at 10 mg/kg, iv; format: ADME, organism-based; set-up: dose 10 mg/kg, route intravenous; details: in vivo; outline: as §2
[25] = target: Tyrosine-protein kinase ABL1 (Homo sapiens, UniProt P00519); assay: Inhibition of c-ABL
[26] = test system: A2780; assay: Cell cycle arrest in human A2780 cells assessed as increase of phospho Ser10 histone H3 level at 0.05 to 5 uM after 1 hr by Western blotting analysis; format: functional, cell-based; outline: as §1
[27] = target: Serine/threonine-protein kinase PLK2 (Homo sapiens, UniProt Q9NYY3); assay: Inhibition of PLK2
Serine/threonine-protein kinase PLK2, sequence (Q9NYY3 whole entry): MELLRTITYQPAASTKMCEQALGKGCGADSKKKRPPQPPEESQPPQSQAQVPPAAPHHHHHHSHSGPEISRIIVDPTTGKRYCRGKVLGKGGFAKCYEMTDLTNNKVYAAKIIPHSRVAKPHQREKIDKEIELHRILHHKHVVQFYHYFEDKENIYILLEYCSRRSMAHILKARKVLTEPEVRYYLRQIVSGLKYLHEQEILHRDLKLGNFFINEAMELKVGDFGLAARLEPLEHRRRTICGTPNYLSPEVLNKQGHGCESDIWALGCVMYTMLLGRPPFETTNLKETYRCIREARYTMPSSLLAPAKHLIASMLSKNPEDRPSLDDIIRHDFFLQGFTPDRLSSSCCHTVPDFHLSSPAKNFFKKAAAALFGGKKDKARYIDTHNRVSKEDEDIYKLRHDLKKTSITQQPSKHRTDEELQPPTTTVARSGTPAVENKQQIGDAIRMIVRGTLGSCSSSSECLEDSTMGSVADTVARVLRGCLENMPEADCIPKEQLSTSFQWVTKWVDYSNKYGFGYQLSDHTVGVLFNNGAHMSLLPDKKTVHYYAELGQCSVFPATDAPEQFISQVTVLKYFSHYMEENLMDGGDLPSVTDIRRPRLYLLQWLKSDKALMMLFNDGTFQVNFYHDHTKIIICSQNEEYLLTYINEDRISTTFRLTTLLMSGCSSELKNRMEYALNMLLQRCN

[28] = target: Inhibitor of nuclear factor kappa-B kinase subunit beta (Homo sapiens, UniProt O14920); assay: Inhibition of IKK2
[29] = target: Hepatocyte growth factor receptor (Homo sapiens, UniProt P08581); assay: Inhibition of MET
[30] = target: Epidermal growth factor receptor (Homo sapiens, UniProt P04626+P00533+Q15303+P21860); assay: Inhibition of EGFR1; format: protein assay
[31] = target: Cyclin-dependent kinase 4/cyclin D1 (Homo sapiens, UniProt P11802); assay: Inhibition of CDK4/cyclin D1; format: protein-complex assay
Cyclin-dependent kinase 4/cyclin D1, sequence (P11802 whole entry): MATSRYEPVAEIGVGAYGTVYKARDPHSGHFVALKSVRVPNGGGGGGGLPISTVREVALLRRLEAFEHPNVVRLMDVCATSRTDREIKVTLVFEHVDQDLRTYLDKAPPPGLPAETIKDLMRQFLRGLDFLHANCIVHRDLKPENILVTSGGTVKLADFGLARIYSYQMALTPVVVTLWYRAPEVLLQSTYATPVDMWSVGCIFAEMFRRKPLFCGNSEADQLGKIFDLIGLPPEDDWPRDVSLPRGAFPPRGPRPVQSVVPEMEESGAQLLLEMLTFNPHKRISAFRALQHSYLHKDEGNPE
Cyclin-dependent kinase 4/cyclin D1, sequence (P24385 whole entry, further chain): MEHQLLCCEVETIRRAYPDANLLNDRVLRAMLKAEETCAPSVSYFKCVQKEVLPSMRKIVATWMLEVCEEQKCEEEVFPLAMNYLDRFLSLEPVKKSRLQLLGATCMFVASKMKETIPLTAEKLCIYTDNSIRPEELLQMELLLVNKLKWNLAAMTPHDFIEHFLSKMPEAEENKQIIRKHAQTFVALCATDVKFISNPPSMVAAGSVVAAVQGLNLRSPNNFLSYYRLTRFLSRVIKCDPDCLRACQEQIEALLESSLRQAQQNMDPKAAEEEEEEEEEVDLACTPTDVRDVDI

[32] = target: Tyrosine-protein kinase Lck (Homo sapiens, UniProt P06239); assay: Inhibition of LCK
[33] = target: Cyclin-dependent kinase 1/cyclin B1 (Homo sapiens, UniProt P06493); assay: Inhibition of CDK1/cyclin B; format: protein-complex assay
Cyclin-dependent kinase 1/cyclin B1, sequence (P06493 whole entry): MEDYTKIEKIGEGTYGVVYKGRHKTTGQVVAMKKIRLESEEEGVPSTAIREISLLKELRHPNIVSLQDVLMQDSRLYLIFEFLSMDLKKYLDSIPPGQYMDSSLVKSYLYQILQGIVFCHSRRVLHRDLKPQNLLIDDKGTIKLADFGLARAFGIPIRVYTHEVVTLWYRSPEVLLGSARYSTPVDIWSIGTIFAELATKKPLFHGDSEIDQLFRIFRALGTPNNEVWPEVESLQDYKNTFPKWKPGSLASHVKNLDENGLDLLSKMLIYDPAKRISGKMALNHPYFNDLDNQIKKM
Cyclin-dependent kinase 1/cyclin B1, sequence (P14635 whole entry, further chain): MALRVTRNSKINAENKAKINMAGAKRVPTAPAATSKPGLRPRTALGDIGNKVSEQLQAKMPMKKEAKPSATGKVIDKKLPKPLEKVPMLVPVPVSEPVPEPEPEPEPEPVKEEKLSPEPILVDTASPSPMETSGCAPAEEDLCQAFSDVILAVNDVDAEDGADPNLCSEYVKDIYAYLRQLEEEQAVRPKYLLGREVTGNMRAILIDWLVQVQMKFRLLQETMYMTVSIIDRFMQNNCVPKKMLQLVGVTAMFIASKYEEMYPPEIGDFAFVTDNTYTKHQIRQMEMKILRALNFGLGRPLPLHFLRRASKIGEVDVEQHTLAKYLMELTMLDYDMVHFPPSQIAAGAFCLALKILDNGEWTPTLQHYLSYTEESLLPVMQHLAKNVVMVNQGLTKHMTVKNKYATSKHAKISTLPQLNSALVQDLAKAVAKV

[34] = Half life in Nu/Nu Balb Harlan mouse at 10 mg/kg, iv; format: ADME, organism-based; set-up: dose 10 mg/kg, route intravenous; details: in vivo; outline: as §2
[35] = target: Protein kinase C beta type (Homo sapiens, UniProt P05771); assay: Inhibition of PKCbeta
[36] = test system: A2780; assay: Cell cycle arrest in human A2780 cells assessed as induction of phospho Thr199 nucleophosmin level after 24 hrs by Western blotting analysis; format: functional, cell-based
Outline: (§3)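 A2780 cells were treated for 24 h at 0.05, 0.5 and 5 µM, with nocodazole as positive control. Lysates were immunoblotted for pSer10 histone H3, pThr199 nucleophosmin, cyclin B1, cyclin A, PARP cleavage and caspase 3 activation.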

[37] = target: Serine/threonine-protein kinase Nek6 (Homo sapiens, UniProt Q9HC98); assay: Inhibition of NEK6
Serine/threonine-protein kinase Nek6, sequence (Q9HC98 whole entry): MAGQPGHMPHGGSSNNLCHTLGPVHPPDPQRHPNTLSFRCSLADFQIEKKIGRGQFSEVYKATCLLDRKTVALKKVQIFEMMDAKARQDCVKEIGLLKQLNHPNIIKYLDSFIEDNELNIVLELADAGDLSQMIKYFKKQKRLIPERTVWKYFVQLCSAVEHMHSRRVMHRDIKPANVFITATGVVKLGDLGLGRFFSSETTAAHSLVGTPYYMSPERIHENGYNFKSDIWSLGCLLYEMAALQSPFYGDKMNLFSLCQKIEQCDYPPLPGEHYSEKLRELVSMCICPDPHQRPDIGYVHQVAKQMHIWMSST

[38] = test system: Caco-2; assay: Apparent permeability across human Caco2 cells; format: ADME, cell-based
[39] = test system: LNCaP; assay: Antiproliferative activity against human LNCAP cells; format: functional, cell-based
[40] = Oral bioavailability in Nu/Nu Balb Harlan mouse at 10 mg/kg; format: ADME, organism-based; details: in vivo
[41] = target: Fibroblast growth factor receptor 1 (Homo sapiens, UniProt P11362); assay: Inhibition of FGFR1
[42] = Cmax in Nu/Nu Balb Harlan mouse at 10 mg/kg, po; format: ADME, organism-based; set-up: dose 10 mg/kg, route oral; details: in vivo
[43] = target: Serine/threonine-protein kinase PAK 4 (Homo sapiens, UniProt O96013); assay: Inhibition of PAK4
[44] = target: Mitogen-activated protein kinase 14 (Homo sapiens, UniProt Q16539); assay: Inhibition of P38alpha
[45] = Apparent permeability of the compound by PAMPA; format: ADME
[46] = target: Mast/stem cell growth factor receptor Kit (Homo sapiens, UniProt P10721); assay: Inhibition of KIT
[47] = test system: K562; assay: Antiproliferative activity against human K562 cells; format: functional, cell-based
[48] = target: Protein-tyrosine kinase 6 (Homo sapiens, UniProt Q13882); assay: Inhibition of BRK
Protein-tyrosine kinase 6, sequence (Q13882 whole entry): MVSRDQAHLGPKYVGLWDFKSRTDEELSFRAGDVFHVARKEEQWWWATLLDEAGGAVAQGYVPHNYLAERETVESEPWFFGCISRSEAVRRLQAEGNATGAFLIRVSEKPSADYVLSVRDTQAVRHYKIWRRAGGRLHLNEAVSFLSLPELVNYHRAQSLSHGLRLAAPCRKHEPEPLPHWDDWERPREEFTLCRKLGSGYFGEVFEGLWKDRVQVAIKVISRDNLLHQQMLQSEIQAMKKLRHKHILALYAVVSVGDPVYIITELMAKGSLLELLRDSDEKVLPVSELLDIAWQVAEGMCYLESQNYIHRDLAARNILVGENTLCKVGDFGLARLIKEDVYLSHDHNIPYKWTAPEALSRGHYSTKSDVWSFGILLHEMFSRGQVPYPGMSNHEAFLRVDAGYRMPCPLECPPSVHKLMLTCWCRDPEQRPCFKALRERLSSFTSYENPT

[49] = test system: A2780; assay: Induction of apoptosis in human A2780 cells assessed as PARP cleavage at 5 uM after 24 hrs by Western blotting analysis; format: functional, cell-based; outline: as §3
[50] = target: Insulin receptor (Homo sapiens, UniProt P06213); assay: Inhibition of IR
[51] = target: Serine/threonine-protein kinase PLK3 (Homo sapiens, UniProt Q9H4B4); assay: Inhibition of PLK3
[52] = Inhibition of CK2
[53] = test system: MOLM-13; assay: Antiproliferative activity against human MOLM13 cells; format: functional, cell-based
[54] = target: Vascular endothelial growth factor receptor 3 (Homo sapiens, UniProt P35916); assay: Inhibition of VEGFR3

CN1CCN(c2ccc(OC(F)(F)F)c(Nc3nccc(-c4cc5c(n4C)CCNC5=O)n3)c2)CC1
pIC50 [1]: < 5.00
AUC(0-inf) [2]: 2.38 µM·h
Tmax [3]: 1.5 h
pIC50 [4]: < 5.00
pIC50 [5]: < 5.00
pIC50 [6]: < 5.00
pIC50 [7]: < 5.00
pIC50 [8]: < 5.00
pIC50 [9]: < 5.00
Activity [10]: Active
pIC50 [11]: < 5.00
AUC(0-inf) [12]: 5.78 µM·h
pIC50 [13]: 6.18
pIC50 [14]: 7.77
Vd [15]: 2.49 L/kg
pIC50 [16]: < 5.00
pIC50 [17]: 7.49
pIC50 [18]: 7.57
CLint scaled at 1 µM [19]: 16.5 mL/min/kg
pIC50 [20]: < 5.00
pIC50 [21]: < 5.00
pIC50 [22]: 7.43
pIC50 [23]: < 5.00
clearance [24]: 66.4 mL/min/kg
pIC50 [25]: < 5.00
Activity [26]: Active
pIC50 [27]: < 5.00
pIC50 [28]: < 5.00
pIC50 [29]: < 5.00
IC50 [30]: > 10 µM
pIC50 [31]: < 5.00
pIC50 [32]: < 5.00
pIC50 [33]: < 5.00
half-life [34]: 0.52 h
pIC50 [35]: < 5.00
Activity [36]: Dose-dependent effect
pIC50 [37]: < 5.00
Papp [38]: permeable
pIC50 [39]: 7.59
bioavailability [40]: 52%
pIC50 [41]: < 5.00
Cmax [42]: 760 nM
pIC50 [43]: < 5.00
pIC50 [44]: < 5.00
Papp [45]: 5.79 ×10⁻⁶ cm/s
pIC50 [46]: < 5.00
pIC50 [47]: 7.22
pIC50 [48]: < 5.00
Activity [49]: Active
pIC50 [50]: < 5.00
pIC50 [51]: < 5.00
pIC50 [52]: 6.38
pIC50 [53]: 7.68
pIC50 [54]: < 5.00
